The source made the active and inactive calls. No cut-off for these calls is given here.
Tests used:
P388 [1] = test: Antitumor activity in murine lymphocytic leukemia P388 cells; format: functional, Mus musculus
Method in brief: (§1)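 Preliminary in vivo antitumor screen in mice bearing murine lymphocytic leukemia P388. The read-out is percent increase in life span (% ILS). Highest nontoxic doses used in the assay are reported in parentheses.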

Mus musculus [2] = species on record: Mus musculus; test: Number of animals survived after 30 days of treatment; 0/6.; format: functional
P388 [3] = test: Lethal dose in murine lymphocytic leukemia P388 cells; format: functional, Mus musculus
Mus musculus [4] = species on record: Mus musculus; test: Percent increase in life span (% ILS) was tested at optimal dose.; format: functional
Method in brief: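 In vivo murine P388 lymphocytic leukemia screen; antitumor effect read as percent increase in life span (% ILS).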

Mus musculus [5] = species on record: Mus musculus; test: Number of animals survived after 30 days; format: functional
P388 [6] = test: The compound tested for the lethal dose in murine lymphocytic leukemia P388.; format: ADME; conditions: mouse
Mus musculus [7] = species on record: Mus musculus; test: Number of animals survived after 60 days; 3/6; format: functional
P388 [8] = test: The compound tested for the highest non-toxic dose in murine lymphocytic leukemia P388.; format: functional, Mus musculus
Method in brief: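 In vivo murine P388 lymphocytic leukemia screen; the value reported is the highest nontoxic dose used in the assay.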

Mus musculus [9] = species on record: Mus musculus; test: Percent increase in life span (% ILS) was tested at optimal dose; I indicates inactive; format: functional, organism-based; method in brief: as §1
Mus musculus [10] = species on record: Mus musculus; test: Number of animals survived after 30 days; 6/8; format: functional
Mus musculus [11] = species on record: Mus musculus; test: Number of animals survived after 60 days; 0/6; format: functional
Mus musculus [12] = species on record: Mus musculus; test: Number of animals survived after 30 days; 4/6; format: functional
Mus musculus [13] = species on record: Mus musculus; test: Number of animals survived after 30 days; 3/6; format: functional
Mus musculus [14] = species on record: Mus musculus; test: Number of animals survived after 30 days; 1/6; format: functional
Mus musculus [15] = species on record: Mus musculus; test: Number of animals survived after 30 days; 2/6; format: functional

SMILES | Optimal dose (P388 [1]) [mg/kg] | No. of animals survived (Mus musculus [2]) | LD20 (P388 [3]) [mg/kg] | ILS (Mus musculus [4]) [%] | Highest non-toxic dose (P388 [8]) [mg/kg] | ILS (Mus musculus [9]) | other results
CC(CO)(CO)NCc1ccc2c(ccc3cc4ccccc4cc32)c1 | 200 | 0 | 200 | 20 | – | – | –
CC(CO)(CO)NCc1ccc2c3ccccc3c3ccccc3c2c1.Cl | 85 | 0 | 85 | 100 | – | – | –
CC(CO)(CO)NCc1ccc2c3c(cccc13)-c1ccccc1-2.Cl | 105 | – | – | 190 | – | – | No. of animals survived (Mus musculus [5]): 5; LD20 (P388 [6]): 110 mg/kg; No. of animals survived (Mus musculus [7]): 3
CC(CO)(CO)NCc1ccc(-c2ccccc2)cc1.Cl | 283 | – | – | – | 283 | inactive | –
CC(CO)(CO)NCc1cccc2cc3ccccc3cc12.Cl | 120 | 0 | 110 | 125 | – | – | –
CC(CO)(CO)NCc1cccc2c1-c1cccc3cccc-2c13.Cl | 100 | 0 | – | 142 | – | – | LD20 (P388 [6]): 123 mg/kg
CC(CO)(CO)NCc1cc2c3ccccc3ccc2c2ccccc12 [CRISNATOL] | 120 | – | 120 | 215 | – | – | No. of animals survived (Mus musculus [10]): 6; No. of animals survived (Mus musculus [7]): 3
CC(CO)(CO)NCc1c2ccccc2c2ccc3cccc4ccc1c2c43 | 100 | 0 | 123 | 100 | – | – | –
CC(CO)(CO)NCc1ccc2ccc3ccccc3c2c1.Cl | 225 | 0 | 250 | 20 | – | – | –
CC(CO)(CO)NCc1ccc2ccc3cccc4ccc1c2c34.Cl | 260 | 0 | 275 | 120 | – | – | –
CC(CO)(CO)NCc1c2ccccc2cc2ccccc12.Cl | 150 | 0 | 150 | 30 | – | – | –
CC(CO)(CO)NCc1ccc2c(ccc3c4ccccc4ccc23)c1 | 450 | – | 450 | – | – | inactive | –
CC(CO)(CO)NCc1cc2ccccc2c2ccccc12.Cl | 150 | 0 | 125 | 60 | – | – | –
CC(CO)(CO)NCc1c2c3c(cccc3c3ccccc13)C=C2 | 110 | – | 125 | 225 | – | – | No. of animals survived (Mus musculus [11]): 0; No. of animals survived (Mus musculus [12]): 4
CC(CO)(CO)NCc1ccc2c(c1)-c1cccc3cccc-2c13.Cl | 150 | – | – | – | 166 | inactive | –
CC(CO)(CO)NCc1cccc2c3ccccc3c3ccccc3c12.Cl | 155 | 0 | 165 | 25 | – | – | –
CC(CO)(CO)NCc1c2c3c(cccc3c3ccccc13)CC2 | 60 | – | 70 | 200 | – | – | No. of animals survived (Mus musculus [11]): 0; No. of animals survived (Mus musculus [13]): 3
CC(CO)(CO)NCc1cccc2ccccc12.Cl | 180 | – | – | – | 180 | inactive | –
CC(CO)(CO)NCc1cc2cccc3ccc4cccc1c4c32.Cl | 40 | 0 | 40 | 45 | – | – | –
CC(CO)(CO)NCc1ccccc1.Cl | 350 | – | – | – | 350 | inactive | –

SMILES | Optimal dose (P388 [1]) [mg/kg] | No. of animals survived (Mus musculus [2]) | LD20 (P388 [3]) [mg/kg] | ILS (Mus musculus [4]) [%] | Highest non-toxic dose (P388 [8]) [mg/kg] | ILS (Mus musculus [9]) | other results
CC(CO)(CO)NCc1cc2ccc3ccccc3c2c2ccccc12 | 7.5 | 0 | 15 | 42 | – | – | –
CC(CO)(CO)NCc1ccc2c(c1)Cc1ccccc1-2.Cl | 225 | – | – | – | 225 | inactive | –
CC(CO)(CO)NCc1ccc2c(ccc3ccccc32)c1.Cl | 200 | 0 | 175 | 33 | – | – | –
CCCCCCCCCCCCNC(C)(CO)CO.Cl | 75 | – | – | – | 75 | inactive | –
CC(CO)(CO)NCc1cc2c3c(cccc3c1)-c1ccccc1-2.Cl | 160 | 0 | – | 105 | – | – | LD20 (P388 [6]): 160 mg/kg
CC(CO)(CO)NCc1ccc2ccccc2c1.Cl | 240 | – | – | – | 240 | inactive | –
CC(CO)(CO)NCc1c2c(cc3ccccc13)Cc1ccccc1-2 | 250 | – | – | 210 | 250 | – | No. of animals survived (Mus musculus [11]): 0; No. of animals survived (Mus musculus [13]): 3
CC(CO)(CO)NCc1cccc2c1ccc1ccccc12.Cl | 230 | 0 | 225 | 65 | – | – | –
CC(CO)(CO)NCc1ccc2cccc3c2c1-c1ccccc1-3.Cl | 140 | 0 | – | 100 | – | – | LD20 (P388 [6]): 140 mg/kg
CC(CO)(CO)NCc1cc2c3c(ccc4c3c1CCC4)CCC2.Cl | 151 | – | – | – | 151 | inactive | –
CC(CO)(CO)NCc1ccc2c3c1ccc1cccc(c13)C2 | 270 | 0 | 300 | 45 | – | – | –
CC(CO)(CO)NCc1ccc2ccc3c4ccccc4ccc3c2c1 | 110 | 0 | 110 | 20 | – | – | –
CC(CO)(CO)NCc1cccc2ccc3c4ccccc4ccc3c12 | 225 | – | 225 | 120 | – | – | No. of animals survived (Mus musculus [11]): 0; No. of animals survived (Mus musculus [14]): 1
CC(CO)(CO)NCc1c2ccccc2cc2cc3ccccc3cc12 | 60 | – | 60 | 165 | – | – | No. of animals survived (Mus musculus [15]): 2; No. of animals survived (Mus musculus [11]): 0
CC(CO)(CO)NCc1ccc2c3cccc4cccc(c5cccc1c52)c43.Cl | 350 | 0 | 425 | 100 | – | – | –
CC(CO)(CO)NCc1cccc2ccc3ccccc3c12.Cl | 269 | – | – | – | 269 | inactive | –
CC(CO)(CO)NCc1ccc2cc3ccccc3cc2c1.Cl | 250 | – | – | – | 250 | inactive | –
CC(CO)(CO)NCc1ccc(-c2ccccc2)c2ccccc12.Cl | 175 | – | – | – | 175 | inactive | –
CC(CO)(CO)NCc1c2ccccc2cc2c1ccc1ccccc12 | 180 | – | 220 | 180 | – | – | No. of animals survived (Mus musculus [15]): 2; No. of animals survived (Mus musculus [11]): 0
